Data on one compound can be found in ChEMBL document CHEMBL4706639, “Discovery of Novel Azetidine Amides as Potent Small-Molecule STAT3 Inhibitors” (J Med Chem, 2021).

The test system of one data set is MCF7. Description: Antiproliferative activity against human MCF7 cells assessed as reduction in cell viability incubated for 72 hrs by CyQuant assay. In kind it is functional, cell-based. To be noted: MCF7, 72 h.
For data set [1], the target named is Signal transducer and activator of transcription 3 (Homo sapiens) (UniProt P40763). The experiment in a line: Inhibition of STAT3 in human MDA-MB-231 cells assessed as effect on Akt expression at 1 to 3 uM incubated for 3 to 24 hrs by immunoblotting analysis. In kind it is cell-based. As to conditions: dose 1-3 µM, time lower 3.0 hrs, time upper […]. In short, it runs like this: (§1)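 MDA-MB-231 cells treated with 1 or 3 μM compound. Whole-cell lysates prepared in RIPA buffer and immunoblotted for EGFR, JAK2, Src, AKT and ERK1/2.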
Sequence of Signal transducer and activator of transcription 3 (Homo sapiens) (P40763 whole entry): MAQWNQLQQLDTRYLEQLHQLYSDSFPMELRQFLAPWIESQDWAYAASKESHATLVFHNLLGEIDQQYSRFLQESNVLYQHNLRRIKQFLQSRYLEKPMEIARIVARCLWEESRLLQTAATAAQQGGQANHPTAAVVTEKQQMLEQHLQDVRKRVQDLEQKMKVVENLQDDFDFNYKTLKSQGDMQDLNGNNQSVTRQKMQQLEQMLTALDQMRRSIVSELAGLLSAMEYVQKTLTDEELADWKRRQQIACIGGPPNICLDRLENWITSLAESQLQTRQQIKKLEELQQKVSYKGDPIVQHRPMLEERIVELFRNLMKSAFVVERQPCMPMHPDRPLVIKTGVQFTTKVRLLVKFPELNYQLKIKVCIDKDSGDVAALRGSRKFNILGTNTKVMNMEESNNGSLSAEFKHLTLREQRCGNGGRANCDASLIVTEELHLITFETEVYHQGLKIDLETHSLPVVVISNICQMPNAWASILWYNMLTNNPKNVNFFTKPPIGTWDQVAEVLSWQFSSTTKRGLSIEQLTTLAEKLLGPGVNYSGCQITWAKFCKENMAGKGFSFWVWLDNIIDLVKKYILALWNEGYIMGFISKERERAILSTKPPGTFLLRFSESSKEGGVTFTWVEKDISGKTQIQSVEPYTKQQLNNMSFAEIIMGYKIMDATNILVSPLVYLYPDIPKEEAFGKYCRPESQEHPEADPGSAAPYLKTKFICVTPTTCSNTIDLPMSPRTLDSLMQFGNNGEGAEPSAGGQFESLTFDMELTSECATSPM

Data set [2] shares this target. Description: Inhibition of STAT3 in human MDA-MB-231 cells assessed as inhibition of c-myc expression at 1 to 3 uM incubated for 3 to 24 hrs by immunoblotting analysis. In kind it is cell-based. As to conditions: dose 1-3 µM, time lower 3.0 hrs, time upper […]. In short, it runs like this:
(§2)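 MDA-MB-231 cells treated with 1 or 3 μM compound for 3–24 h. Equal-protein whole-cell lysates (RIPA) immunoblotted for c-Myc, Bcl-2, VEGF, survivin and tubulin. Control is 0.05% DMSO-treated cells. Two to three independent determinations.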

The nature of data set [3]: Aqueous solubility of compound in simulated intestinal fluid. In kind it is physicochemical. As to conditions: simulated gi fluid.
Data set [4] addresses Signal transducer and activator of transcription 3 (Homo sapiens) (UniProt P40763). Description: Inhibition of STAT3 in human MDA-MB-231 cells assessed as induction of PARP cleavage at 1 to 3 uM incubated for 3 to 24 hrs by immunoblotting analysis. In kind it is cell-based. To be noted: dose 1-3 µM, time lower 3.0 hrs, time upper […]. The gist of the method: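 Equal-protein whole-cell lysates run on SDS-PAGE/Western and probed for full-length and cleaved PARP, pYSTAT3, STAT3 and tubulin. Control is 0.05% DMSO. Two independent determinations.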

Data set [5] is described as follows: Drug metabolism of compound in human liver microsomes assessed as hydroxy-acid metabolite formation. In kind it is ADME, Microsome.
For data set [6], the target named is Signal transducer and activator of transcription 3 (Homo sapiens) (UniProt P40763). The experiment in a line: Inhibition of oligonucleotide [32P]-labelled 5'-AGCITCATTTCCCGTAAATCCCTA hSIE probe binding to STAT3 in human MDA-MB-468 cell nuclear extract at 5 uM by EMSA analysis. To be noted: time upper […], TDE = time-dependent effect.
The subject of another data set is MCF-10A. The experiment in a line: Cytotoxicity against human MCF-10A cells assessed as reduction in cell viability incubated for 72 hrs by CyQuant assay. In kind it is cell-based.
Data set [7] has as its target Signal transducer and activator of transcription 3 (Homo sapiens) (UniProt P40763). Description: Binding affinity to STAT3 (unknown origin) assessed as change in entropy by isothermal titration calorimetry.
Data set [8] shares this target. Description: Inhibition of STAT3 in human MDA-MB-231 cells assessed as effect on EGFR expression at 1 to 3 uM incubated for 3 to 24 hrs by immunoblotting analysis. In kind it is cell-based. To be noted: dose 1-3 µM, time lower 3.0 hrs, time upper […]. In short, it runs like this: as §1
Data set [9] shares this target. The experiment in a line: Inhibition of STAT3 in human MDA-MB-231 cells assessed as inhibition of survivin expression at 1 to 3 uM incubated for 3 to 24 hrs by immunoblotting analysis. In kind it is cell-based. As to conditions: dose 1-3 µM, time lower 3.0 hrs, time upper […]. The gist of the method:
as §2

Data set [10] has the same target. Description: Inhibition of STAT3 in human MDA-MB-231 cells assessed as effect on JAK2 expression at 1 to 3 uM incubated for 3 to 24 hrs by immunoblotting analysis. As to conditions: dose 1-3 µM, time lower 3.0 hrs, time upper […]. In kind it is cell-based. The gist of the method: as §1
Data set [11] has the same target. Description: Inhibition of STAT3 in human MDA-MB-231 cells assessed as inhibition of VEGF expression at 1 to 3 uM incubated for 3 to 24 hrs by immunoblotting analysis. In kind it is cell-based. As to conditions: dose 1-3 µM, time lower 3.0 hrs, time upper […]. The gist of the method: as §2
Data set [12] shares this target. Description: Inhibition of STAT3 in human MDA-MB-231 cells assessed as effect on Erk1/2 expression at 1 to 3 uM incubated for 3 to 24 hrs by immunoblotting analysis. In kind it is cell-based. To be noted: dose 1-3 µM, time lower 3.0 hrs, time upper […]. The gist of the method: as §1
Data set [13] in a line: Aqueous solubility of compound in simulated gastric fluid. In kind it is physicochemical. As to conditions: simulated gi fluid.
Another data set has as its system MDA-MB-231. The experiment in a line: Anticlonogenic activity against human MDA-MB-231 cells assessed as inhibition of colony formation at 0.5 uM incubated for 4 hrs by crystal violet staining based assay. In kind it is functional, cell-based. The gist of the method:
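MDA-MB-231 cells seeded as single-cell cultures (250 cells per well), treated once the next day with compound at 0–1 μM and grown until large colonies were visible. Colonies stained with crystal violet for 4 h and photographed. Three independent determinations.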

The test system of a further data set is MDA-MB-468. The experiment in a line: Antiproliferative activity against human MDA-MB-468 cells harbouring STAT3 assessed as reduction in cell viability incubated for 72 hrs by CyQuant assay. In kind it is functional, cell-based. As to conditions: MDA-MB-468, 72 h.
Data set [14] can be described thus: Drug metabolism of compound in human liver microsomes assessed as metabolite formation. In kind it is ADME, Microsome.
The target in data set [15] is Signal transducer and activator of transcription 3 (Homo sapiens) (UniProt P40763). Description: Inhibition of STAT3 in human MDA-MB-231 cells assessed as inhibition of Bcl-2 expression at 1 to 3 uM incubated for 3 to 24 hrs by immunoblotting analysis. In kind it is cell-based. To be noted: dose 1-3 µM, time lower 3.0 hrs, time upper […]. The gist of the method:
as §2

Data set [16] has the same target. Description: Inhibition of STAT3 in human MDA-MB-231 cells assessed as effect on Src expression at 1 to 3 uM incubated for 3 to 24 hrs by immunoblotting analysis. To be noted: dose 1-3 µM, time lower 3.0 hrs, time upper […]. In kind it is cell-based. In short, it runs like this:
as §1

pEC50: −log10 of the molar value. Values after ≈ are worked out from the molar mass of the structure shown. Active and inactive are the calls of the source. No cut-off for these calls is given here.

In the case of `O=C1OCc2cc(N(Cc3ccc(C4CCCCC4)cn3)C(=O)[C@H]3CCN3S(=O)(=O)c3c(F)c(F)c(F)c(F)c3F)ccc21`, the pEC50 with MCF7 was 5.34; in the data set with MCF-10A, 5.34; in the data set with MDA-MB-468, 6.00. Also, the inhibition entry in data set [1], in [2], in data set [4], in [8], in data set [9] and in data set [10] was “Active” in each case. The inhibition entry (in [11]; in data set [12]; with MDA-MB-231; in data set [15]; in [16]) was “Active” each time. In addition, the solubility in [3] was 200 µg/mL (≈ 315 µM); in data set [13] it was 116 µg/mL (≈ 183 µM). Further, the Drug metabolism result in [5] and in data set [14] was “Metabolite_Detected” throughout. For the same compound, in [6], the inhibition result is “Tde”. For the same compound, the -TdeltaS in data set [7] was -2.84 kcal/mol.
